Screening data (PubChem BioAssay)
VLA-4 inh: inhibition in a human VLA-4 binding assay | inhibition, % (about 7 µM as worked out from the volumes in the protocol) | VLA-4 expressing cells, ligand binding flow cytometry | hit rate 0.2% among 330,000; in the data active means inhibition above about 50%
Target sequence (P13612 whole entry, looked up): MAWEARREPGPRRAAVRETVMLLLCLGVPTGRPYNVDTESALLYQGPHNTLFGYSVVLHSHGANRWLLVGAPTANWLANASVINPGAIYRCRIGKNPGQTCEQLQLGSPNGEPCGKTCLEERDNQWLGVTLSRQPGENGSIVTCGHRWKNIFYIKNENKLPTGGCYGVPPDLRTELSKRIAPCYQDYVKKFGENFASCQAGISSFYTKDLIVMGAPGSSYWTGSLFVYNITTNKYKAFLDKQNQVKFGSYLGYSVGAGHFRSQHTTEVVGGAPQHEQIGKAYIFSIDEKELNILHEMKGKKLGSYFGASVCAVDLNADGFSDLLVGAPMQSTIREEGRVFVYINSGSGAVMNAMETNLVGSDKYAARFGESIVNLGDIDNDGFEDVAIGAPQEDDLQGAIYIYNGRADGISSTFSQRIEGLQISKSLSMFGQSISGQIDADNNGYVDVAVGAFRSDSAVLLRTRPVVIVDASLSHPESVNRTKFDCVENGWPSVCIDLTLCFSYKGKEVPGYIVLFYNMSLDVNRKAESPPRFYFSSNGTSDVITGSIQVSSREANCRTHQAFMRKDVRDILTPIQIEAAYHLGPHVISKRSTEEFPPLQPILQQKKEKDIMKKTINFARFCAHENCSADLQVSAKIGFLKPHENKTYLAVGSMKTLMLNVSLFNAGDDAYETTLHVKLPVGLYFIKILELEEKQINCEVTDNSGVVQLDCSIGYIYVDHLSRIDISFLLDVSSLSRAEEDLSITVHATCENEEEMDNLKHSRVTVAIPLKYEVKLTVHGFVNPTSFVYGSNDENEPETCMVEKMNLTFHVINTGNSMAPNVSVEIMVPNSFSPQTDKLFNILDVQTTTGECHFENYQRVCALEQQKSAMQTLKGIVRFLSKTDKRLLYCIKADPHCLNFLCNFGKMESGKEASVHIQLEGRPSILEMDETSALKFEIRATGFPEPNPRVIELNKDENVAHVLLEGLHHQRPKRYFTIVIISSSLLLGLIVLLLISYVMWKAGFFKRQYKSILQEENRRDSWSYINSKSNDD
FGF22 binding-1: shifts melting point of recombinant human FGF22 | Q9HCT0 | recombinant FGF22 thermal shift, SYPRO orange fluorescence; percent of sucrose octasulfate shift, DMSO zero | activity (Tm shift, normalised), % at 9.99 µM | hit rate 1.5% among 340,000 | AID 651658;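 active means mean Tm shift, scaled 0 neutral to 100 positive control, at about 1.3% or above, every replicate too, limit read from the data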
MT1-MMP act inh: blocks activation of human MT1-MMP. AID 651647. hit rate 0.061% among 360,000. HT1080 RFP-PRO-GFP cells, GFP/RFP ratio fluorescence, overnight; percent of plate control window, DMSO zero. GFP/RFP ratio change, % at 20 µM;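 active means GFP/RFP ratio change of at least 30% with cell ATP level not reduced by more than half and red fluorescence within 50% of control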
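Compound: 20 µM single dose, 1% DMSO / System: HT1080 RFP-PRO-GFP cells / Controls: DMSO and RFP-L50D-GFP cell wells / Read-out basis: GFP/RFP fluorescence ratio / Schedule: overnight compound exposure at 37 °C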
ABCB6 inh 2: inhibitors of human ABC transporter ABCB6. Q9NP58. K562-ABCB6 porphyrin accumulation, flow cytometry, 1 h; active compounds read low. fluorescence ratio to DMSO, % at 10 µM. hit rate 0.19% among 360,000;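 active means fluorescence ratio to DMSO below 75%, the collection mean minus 3 SD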;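 further: signal is porphyrin accumulated inside mitochondria; 100% equals median channel fluorescence of DMSO control wells; lower ratio means ABCB6 inhibition with less porphyrin fluorescence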
Exocytosis inh: lytic granule exocytosis inhibition | TALL-104 LAMP-1 surface exposure, flow cytometry; cells stimulated with thapsigargin and PMA | inhibition, % at 10 µM | hit rate 0.66% among 360,000;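 active means inhibition above about 55%, limit read from the data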
DAGLB inh: diacylglycerol lipase beta (human) inhibition | Q8NCG7 | inhibition, % at 5.17 µM | HEK293T DAGLB membrane lysate, EnzChek fluorogenic substrate | hit rate 0.059% among 340,000; in the data active means inhibition above about 34%;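 further: 0% = enzyme with vehicle and 100% = wells lacking enzyme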
FGF22 binding-2: FGF22 (human) binding in thermal shift; hit rate 2% among 1,000; AID 720646; thermal shift activity, °C (ΔTm) at 38 µM; shares compounds with FGF22 binding-1; recombinant FGF22 thermal shift, SYPRO orange fluorescence;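 active means fitted rise in melting shift crosses a set limit at or below the top valid dose tested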
FGF22 TSA: binds human FGF22 shifting its melting temperature; shares compounds with FGF22 binding-1; Thermal shift assay, SYPRO orange, melting temperature shift; Tm shift (activity), % at 38 µM; 50 tested, under 10 active; AID 743017;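 active means compounds whose fitted dose curve of melting temperature shift rises past a set threshold within the tested doses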
SYPRO no-protein: counter-screen for FGF22 binders: compound-only thermal shift, no protein | shares compounds with FGF22 binding-1 | compound-only SYPRO orange thermal shift counter-screen | AC50, µM (highest dose often 38 µM) | hit rate 2% among 1,000 | AID 743019;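 active means rising signal whose fitted curve reaches the 0.54 level within the top valid dose, showing a melting point, actives reach about 13 µM in these data; inactive means the rest, including activity in the opposite direction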; further: value is where the raw curve crosses a fixed level and not half-maximal
The depositor's hits bear a star; i = inactive; . = no result shown; [ ] = dose if it differs, or a comment. Hits are enriched below; roughly 2% of the tested compounds scored in any of these assays.

SMILES	VLA-4 inh	FGF22 binding-1	MT1-MMP act inh	ABCB6 inh 2	Exocytosis inh	DAGLB inh	FGF22 binding-2	SYPRO no-protein	others
CCC(=O)Nc1ccc2c(c1)C(=O)N(C)C[C@H](OC)[C@@H](C)CN(C(=O)COC)[C@@H](C)CO2	.	0	.	.	.	.	.	.
CCCC#Cc1ccc2c(c1)O[C@H](CN(C)C(C)=O)[C@@H](C)CN([C@@H](C)CO)S2(=O)=O	.	1.5*	.	.	.	.	0.03	i
Nc1ccc(C(=O)Nc2ccc(OC(F)(F)C(F)F)c(NC(=O)c3ccc(N)cc3)c2)cc1	16	1.7*	1	102	0	1	-0.69	i
CCNC(=O)Nc1ccc2c(c1)C(=O)N(C)[C@H]1CC[C@H](CC(=O)NCC3CCCCC3)O[C@H]1CO2	.	0	.	.	.	.	.	.
C[C@@H]1CN([C@@H](C)CO)C(=O)Cc2cc(NS(=O)(=O)c3cccs3)ccc2O[C@@H]1CN(C)S(C)(=O)=O	.	0	.	.	.	.	.	.
C[C@@H]1CN([C@H](C)CO)S(=O)(=O)c2ccc(C#CC3CC3)cc2O[C@H]1CN(C)C(=O)c1ccncc1	.	1.4*	.	.	.	.	0.024	i
COc1cccc(NC(=O)N(C)C[C@H]2Oc3cc(-c4ccccc4F)ccc3S(=O)(=O)N([C@H](C)CO)C[C@@H]2C)c1	.	1.4*	.	.	.	.	-0.052[42 µM]	i
O=C(NCCc1ccc(Cl)cc1)c1ccc(Br)s1	-2	0	0	96	2	-8	.	.
O=C(N/N=C/c1ccc(O)cc1)c1cccc(N/N=C/c2ccc(O)cc2)c1	11	1.7*	2	96	-1	-1	0.26	i
CC(O/N=C(\N)c1ccccc1)C(=O)Nc1cccc(C(F)(F)F)c1 (stereo not given)	13	.	1	96	8	-3	.	.
N#CCSc1n[nH]c2nc3c(c(=O)n12)C1(CCCCC1)Cc1ccccc1-3	-11	1.9*	1	99	15	9	0.081	i
C[C@@H]1CN([C@@H](C)CO)C(=O)Cc2cc(NC(=O)Cn3cnnn3)ccc2O[C@H]1CN(C)Cc1ccc(Cl)c(Cl)c1	.	0	.	.	.	.	.	.
CCOc1ccc(NC(=O)c2cccc(-n3cccc3)c2)cc1S(=O)(=O)N1CCOCC1	-13	2.3*	-4	97	-2	2	-0.15	i
CC(C)(C)[S@](=O)N1Cc2cc(C(=O)NCCN3CCCCC3)nc(-c3cccc(-c4ccc(C#N)cc4)c3)c2[C@@H]1CCO	.	0	.	.	.	.	.	.
O=C(N/N=C/c1c[nH]c2ccccc12)c1cccc(Cl)c1	6	2.8*	0	92	-5	-2	.	i	FGF22 TSA=0
O=[N+]([O-])c1ccc(Nc2ccccc2)nc1	-5	1.4*	2	96	1	0	-0.016	i
O=[N+]([O-])c1cc(CN2CCCC2)c2cccnc2c1O	-6	.	7	97	0	-1	.	.
Cn1c(=O)c2c(-c3ccccc3)n(-c3cc([N+](=O)[O-])ccc3O)cc2n(C)c1=O	.	1.4*	6	97	-4	1	-0.13	i
COCC(=O)Nc1ccc2c(c1)OC[C@@H](C)N(C)C[C@@H](C)[C@H](OC)CN(C)C2=O	.	0	.	.	.	.	.	.
C[C@@H]1CN([C@H](C)CO)C(=O)c2cc(NC(=O)c3ccncc3)ccc2O[C@@H](C)CCCCO[C@@H]1CN(C)Cc1ccc(C(=O)O)cc1	.	0	.	.	.	.	.	.
C[C@@H]1CCCCO[C@H](CN(C)C(=O)Nc2ccc3c(c2)OCO3)[C@H](C)CN([C@@H](C)CO)C(=O)c2cc(NC(=O)Nc3cccc4ccccc34)ccc2O1	.	-1	.	.	.	.	.	.
Cc1cc(C)nc(SCCn2c(N3CCCCC3)nc3c2c(=O)n(C)c(=O)n3C)n1	7	.	-1	96	0	-1	.	.
CCOC(=O)C1=C(C)N=c2s/c(=C\c3ccc(OCC(=O)O)cc3)c(=O)n2C1c1ccc(Cl)cc1 (stereo not given)	-17	0	-6	102	-3	4	.	.
N/C(=N\OCC(=O)Nc1ccc(F)c(Cl)c1)c1ccccc1	29	1.6*	-2	98	2	-5	0.33	i
C[C@@H]1CN([C@H](C)CO)C(=O)c2cccc(NS(=O)(=O)c3ccc(Cl)cc3)c2O[C@H]1CN(C)CC1CCCCC1	.	-1	.	.	.	.	.	.
SMILES	VLA-4 inh	FGF22 binding-1	MT1-MMP act inh	ABCB6 inh 2	Exocytosis inh	DAGLB inh	FGF22 binding-2	SYPRO no-protein	others
COc1ccc(NC(=O)N(C)C[C@@H]2Oc3ccc(NS(C)(=O)=O)cc3CC(=O)N([C@@H](C)CO)C[C@H]2C)cc1	.	16*	.	.	.	.	0.14[42 µM]	i
C[C@H](CO)N1C[C@H](C)[C@H](CN(C)C(=O)Nc2ccccc2)Oc2ccc(NC(=O)Nc3ccccc3)cc2CC1=O	.	1.2*	.	.	.	.	0.13	i
Cc1ccc(CN2CCNC(=O)C2CC(=O)N(C)C2CCCCC2)cc1 (stereo not given)	3	1.5*	-6	102	1	0	0.1	i
CO[C@H]1CN(C)C(=O)c2cc(NC(=O)CC(F)(F)F)ccc2OC[C@@H](C)N(C(C)=O)C[C@H]1C	.	23*	.	.	.	.	0.12[42 µM]	i
COc1ccc2c3c([nH]c2c1)[C@H](CO)N(C(C)=O)CC31CN(C(=O)c2ccc3c(c2)OCO3)C1	.	26*	.	.	.	.	0.056	i
C[C@H](O)C#Cc1ccc2c(c1)O[C@H](CN(C)C(=O)Cc1ccccn1)[C@@H](C)CN([C@H](C)CO)S2(=O)=O	.	1.4*	.	.	.	.	-0.082	i
COc1cccc(NC(=O)N(C)C[C@H]2Oc3cc(-c4ccccc4F)ccc3S(=O)(=O)N([C@@H](C)CO)C[C@H]2C)c1	.	2.8*	.	.	.	.	0.2[42 µM]	i
CC(=O)c1cccc(NC(=O)c2cc(S(=O)(=O)N3CCCCC3)ccc2N2CCOCC2)c1	.	0	-2	99	-2	-2	.	.
C[C@@H]1CN([C@H](C)CO)C(=O)c2cc(NC(=O)Nc3ccccc3)ccc2O[C@H]1CN(C)Cc1ccc(Oc2ccccc2)cc1	.	0	.	.	.	.	.	.
C[C@@H]1CN([C@H](C)CO)C(=O)c2cc(NC(=O)CCCN(C)C)ccc2O[C@@H](C)CCCCO[C@H]1CN(C)C(=O)Nc1ccc(F)cc1	.	0	.	.	.	.	.	.
CN(C)CCCNC(=O)[C@H]1[C@H](CO)[C@H]2Cn3c(cccc3=O)[C@@H]1N2C(=O)Nc1cc(F)ccc1F	.	0	.	.	.	.	.	.
COc1cccc(NC(=O)N(C)C[C@@H]2Oc3cc(-c4ccccc4F)ccc3S(=O)(=O)N([C@@H](C)CO)C[C@H]2C)c1	.	1.7*	.	.	.	.	0.076[42 µM]	i
CC(C)NC(=O)N(C)C[C@@H]1OCCCC[C@H](C)Oc2ccc(NS(=O)(=O)c3ccccc3)cc2C(=O)N([C@H](C)CO)C[C@@H]1C	.	0	.	.	.	.	.	.
